Laboratory results as given in paper PMC4874862 (ACS chemical biology, 2016).

Experiments:
full-length HIV-1 IN = full-length HIV-1 IN (Human immunodeficiency virus type 1 group M subtype B, UniProt P12497); experiment: DLS analysis of IN multimerization; type: biochemical; details: 500 nM BI/D or 3 µM LEDGF/p75 added to 200 nM IN, 30 min
Summary of the method: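 Recombinant full-length HIV-1 IN, E. coli-expressed with His or FLAG tag, at 200 nM in filtered 50 mM HEPES pH 7.4, 2 mM DTT, 2 mM MgCl2, 1 M NaCl. Test compound (500 nM) or LEDGF/p75 (3 µM) was added for 30 min. In a sequential arm, compound was added for 30 min, then LEDGF/p75 for 30 min more. DLS was recorded at 25 °C and particle size distribution calculated.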

[1] = biological target: FLAG-LEDGF/p75 (full length) (UniProt O75475 1-530); experiment: AlphaScreen or HTRF
Chain of FLAG-LEDGF/p75 (full length) (O75475 whole entry): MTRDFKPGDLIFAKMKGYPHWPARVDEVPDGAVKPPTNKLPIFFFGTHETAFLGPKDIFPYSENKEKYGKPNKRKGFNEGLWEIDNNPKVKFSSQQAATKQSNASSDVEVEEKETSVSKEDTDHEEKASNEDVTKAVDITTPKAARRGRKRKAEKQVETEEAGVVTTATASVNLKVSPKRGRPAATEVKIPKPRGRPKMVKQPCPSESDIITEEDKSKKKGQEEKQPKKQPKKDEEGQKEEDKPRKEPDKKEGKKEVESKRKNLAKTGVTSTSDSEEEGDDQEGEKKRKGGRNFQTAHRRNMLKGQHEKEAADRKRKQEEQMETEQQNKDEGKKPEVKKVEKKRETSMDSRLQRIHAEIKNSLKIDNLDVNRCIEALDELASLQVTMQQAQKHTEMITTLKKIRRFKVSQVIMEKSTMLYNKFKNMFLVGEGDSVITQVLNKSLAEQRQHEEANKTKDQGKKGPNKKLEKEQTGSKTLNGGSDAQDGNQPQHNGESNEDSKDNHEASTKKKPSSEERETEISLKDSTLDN

LEDGF/p75: cellular chromatin associated protein, cofactor that binds the HIV-1 IN tetramer; recombinant, His or FLAG tagged
estimated particle diameter (DLS) after addition to IN (full-length HIV-1 IN): ~ 11 nM

B1: 6 × His-HIV-1 IN (wild type full-length HIV-1 integrase) (enzyme)
chain: FLDGIDKAQEEHEKYHSNWRAMASDFNLPPVVAKEIVASCDKCQLKGEAMHGQVDCSPGIWQLDCTHLEGKVILVAVHVASGYIEAEVIPAETGQETAYFLLKLAGRWPVKTVHTDNGSNFTSTTVKAACWWAGIKQEFGIPYNPQSQGVIESMNKELKKIIGQVRDQAEHLKTAVQMAVFIHNFKRKGGIGGYSAGERIVDIIATDIQTKELQKQITKIQNFRVYYRDSRDPVWKGPAKLLWKGEGAVVIQDNSDIKVVPRRKAKIIRDYGKQMAGDDCVASRQDED
Kd [1]: 3.32 ± 0.31 nM
